What was measured:
Type in all cases: functional
MCF7 = test: Growth inhibition of human MCF7 cells at 10 uM after 48 hrs by sulforhodamine B assay; settings: MCF7, 48 h, values are per cent of control
[1] = Growth inhibition of human PC3 cells after 48 hrs by sulforhodamine B assay; settings: PC-3, 48 h
In short: (§1)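 Five-dose concentration series run across a panel of 60 human tumour cell lines. GI50 is taken as the drug concentration giving a 50% reduction in net protein increase relative to untreated control cells.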

[2] = Growth inhibition of human SNB19 cells after 48 hrs by sulforhodamine B assay; settings: SNB-19, 48 h; in short: as §1
[3] = Growth inhibition of human SF268 cells after 48 hrs by sulforhodamine B assay; settings: SF-268, 48 h; in short: as §1
SK-MEL-28 = test: Growth inhibition of human SK-MEL-28 cells after 48 hrs by sulforhodamine B assay; settings: SK-MEL-28, 48 h; in short: as §1
[4] = Growth inhibition of human HL-60(TB) cells after 48 hrs by sulforhodamine B assay; settings: HL-60, 48 h
In short: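 Five-dose study across the 60-cell human tumour panel. GI50 is the drug concentration giving a 50% reduction in net protein increase relative to control cells.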

NCI-H522 [5] = test: Growth inhibition of human NCI-H522 cells at 10 uM after 48 hrs by sulforhodamine B assay; settings: NCI-H522, 48 h, values are per cent of control
[6] = Growth inhibition of human MOLT4 cells at 10 uM after 48 hrs by sulforhodamine B assay; settings: MOLT-4, 48 h, values are per cent of control
[7] = Growth inhibition of human HOP92 cells at 10 uM after 48 hrs by sulforhodamine B assay; settings: HOP-92, 48 h, values are per cent of control
[8] = Growth inhibition of human UACC62 cells after 48 hrs by sulforhodamine B assay; settings: UACC-62, 48 h
In short: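 Five-dose testing across the 60-line human tumour cell panel. GI50 is the drug concentration that gives a 50% reduction in net protein increase relative to control cells.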

NCI-H522 [9] = test: Growth inhibition of human NCI-H522 cells after 48 hrs by sulforhodamine B assay; settings: NCI-H522, 48 h; in short: as §1
[10] = Growth inhibition of human NCI-ADR-RES cells at 10 uM after 48 hrs by sulforhodamine B assay; settings: values are per cent of control
[11] = Growth inhibition of human SKOV3 cells after 48 hrs by sulforhodamine B assay; settings: SK-OV-3, 48 h; in short: as §1
KM12 = test: Growth inhibition of human KM12 cells after 48 hrs by sulforhodamine B assay; settings: KM12, 48 h
In short: (§2)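 Five-dose testing against a 60-line human tumor cell panel. GI50 is the drug concentration giving a 50% reduction in net protein increase relative to untreated control cells.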

MDA-MB-435 = test: Growth inhibition of human MDA-MB-435 cells after 48 hrs by sulforhodamine B assay; settings: MDA-MB-435, 48 h; in short: as §2
[12] = Growth inhibition of human Hs 578T cells after 48 hrs by sulforhodamine B assay; in short: as §2
[13] = Growth inhibition of human HCC2998 cells at 10 uM after 48 hrs by sulforhodamine B assay; settings: HCC 2998, 48 h, values are per cent of control
CCRF-CEM [14] = test: Growth inhibition of human CCRF-CEM cells after 48 hrs by sulforhodamine B assay; in short: as §2
[15] = Growth inhibition of human MOLT4 cells after 48 hrs by sulforhodamine B assay; settings: MOLT-4, 48 h; in short: as §1
CCRF-CEM [16] = test: Growth inhibition of human CCRF-CEM cells at 10 uM after 48 hrs by sulforhodamine B assay; settings: values are per cent of control
[17] = Growth inhibition of human SF539 cells after 48 hrs by sulforhodamine B assay; settings: SF-539, 48 h; in short: as §1
[18] = Growth inhibition of human SF268 cells at 10 uM after 48 hrs by sulforhodamine B assay; settings: SF-268, 48 h, values are per cent of control
U-251 = test: Growth inhibition of human U251 cells at 10 uM after 48 hrs by sulforhodamine B assay; settings: U-251, 48 h, values are per cent of control
[19] = Growth inhibition of human RPMI8226 cells at 10 uM after 48 hrs by sulforhodamine B assay; settings: RPMI-8226, 48 h, values are per cent of control
MDA-MB-468 [20] = test: Growth inhibition of human MDA-MB-468 cells after 48 hrs by sulforhodamine B assay; settings: MDA-MB-468, 48 h; in short: as §2
NCI-H23 = test: Growth inhibition of human NCI-H23 cells after 48 hrs by sulforhodamine B assay; settings: NCI-H23, 48 h; in short: as §1
MDA-MB-468 [21] = test: Growth inhibition of human MDA-MB-468 cells at 10 uM after 48 hrs by sulforhodamine B assay; settings: MDA-MB-468, 48 h, values are per cent of control
Malme-3M = test: Growth inhibition of human MALME-3M cells at 10 uM after 48 hrs by sulforhodamine B assay; settings: values are per cent of control
[22] = Growth inhibition of human COLO205 cells after 48 hrs by sulforhodamine B assay; settings: COLO 205, 48 h; in short: as §2
M14 = test: Growth inhibition of human M14 cells after 48 hrs by sulforhodamine B assay; settings: M14, 48 h; in short: as §2
[23] = Growth inhibition of human TK10 cells at 10 uM after 48 hrs by sulforhodamine B assay; settings: TK-10, 48 h, values are per cent of control
[24] = Growth inhibition of human RPMI8226 cells after 48 hrs by sulforhodamine B assay; settings: RPMI-8226, 48 h; in short: as §1
[25] = Growth inhibition of human HL-60(TB) cells at 10 uM after 48 hrs by sulforhodamine B assay; settings: HL-60, 48 h, values are per cent of control
[26] = Growth inhibition of human HCT15 cells after 48 hrs by sulforhodamine B assay; settings: HCT-15, 48 h; in short: as §2
[27] = Growth inhibition of human UACC257 cells at 10 uM after 48 hrs by sulforhodamine B assay; settings: UACC-257, 48 h, values are per cent of control
MDA-MB-231 = test: Growth inhibition of human MDA-MB-231 cells after 48 hrs by sulforhodamine B assay; settings: MDA-MB-231, 48 h; in short: as §2
[28] = Growth inhibition of human PC3 cells at 10 uM after 48 hrs by sulforhodamine B assay; settings: PC-3, 48 h, values are per cent of control
T47D = test: Growth inhibition of human T47D cells at 10 uM after 48 hrs by sulforhodamine B assay; settings: values are per cent of control
[29] = Growth inhibition of human Caki1 cells after 48 hrs by sulforhodamine B assay; settings: CAKI-1, 48 h; in short: as §2
[30] = Growth inhibition of human SKOV3 cells at 10 uM after 48 hrs by sulforhodamine B assay; settings: SK-OV-3, 48 h, values are per cent of control
[31] = Growth inhibition of human OVCAR4 cells after 48 hrs by sulforhodamine B assay; settings: OVCAR-4, 48 h; in short: as §1

## COc1cc(/C(C#N)=C/c2ccc3c(c2)OCCO3)cc(OC)c1OC
MCF7
  growth, % of control at 10 µM: 14.6%
[1]
  GI50: 60 nM
[2]
  GI50: 190 nM
[3]
  GI50: 110 nM
SK-MEL-28
  GI50: 60 nM
[4]
  GI50: 40 nM
NCI-H522 [5]
  growth, % of control at 10 µM: -27%
[6]
  growth, % of control at 10 µM: -14.3%
[7]
  growth, % of control at 10 µM: -1.7%
[8]
  GI50: 30 nM
NCI-H522 [9]
  GI50: 50 nM
[10]
  growth, % of control at 10 µM: 17%
[11]
  GI50: 40 nM
KM12
  GI50: 50 nM
MDA-MB-435
  GI50: 20 nM
[12]
  GI50: 70 nM
[13]
  growth, % of control at 10 µM: 14.9%
CCRF-CEM [14]
  GI50: 210 nM
[15]
  GI50: 620 nM
CCRF-CEM [16]
  growth, % of control at 10 µM: 0.4%
[17]
  GI50: 20 nM
[18]
  growth, % of control at 10 µM: 24.6%
U-251
  growth, % of control at 10 µM: 8.1%
[19]
  growth, % of control at 10 µM: 39.2%
MDA-MB-468 [20]
  GI50: 30 nM
NCI-H23
  GI50: 160 nM
MDA-MB-468 [21]
  growth, % of control at 10 µM: -15.1%
Malme-3M
  growth, % of control at 10 µM: 64.3%
[22]
  GI50: 120 nM
M14
  GI50: 30 nM
[23]
  growth, % of control at 10 µM: 48.5%
[24]
  GI50: 60 nM
[25]
  growth, % of control at 10 µM: -46.3%
[26]
  GI50: 40 nM
[27]
  growth, % of control at 10 µM: 76%
MDA-MB-231
  GI50: 170 nM
[28]
  growth, % of control at 10 µM: 26.5%
T47D
  growth, % of control at 10 µM: 84.4%
[29]
  GI50: 50 nM
[30]
  growth, % of control at 10 µM: 17.6%
[31]
  GI50: 260 nM

— ChEMBL document CHEMBL3792365, “Dioxol and dihydrodioxin analogs of 2- and 3-phenylacetonitriles as potent anti-cancer agents with nanomolar activity against a variety of human cancer cells” (2016)
